{
  "source": "ChEMBL document CHEMBL1152856",
  "about": "“Design, synthesis and molecular modeling study of acylated 1,2,4-triazole-3-acetates with potential anti-inflammatory activity” (Eur J Med Chem, 2009)",
  "key": {"Rattus norvegicus [1]": {"tested_on": "Rattus norvegicus", "assay": "Antiinflammatory activity in albino rat assessed as inhibition of carrageenan-induced paw edema at 5 mg/kg, po administered 30 mins before carrageenan challenge measured after 2 hrs", "assay_type": "functional", "summary_of_the_method": "(§1)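 Rats dosed orally with compound suspended in 0.5% carboxymethyl cellulose; controls got CMC vehicle. 30 min later, 0.1 mL freshly prepared 1% carrageenan in normal saline injected subplantar into right hind paw. Paw thickness measured at 60, 120 and 180 min after dosing. Result given as % inhibition of edema ± S.E.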"}, "Rattus norvegicus [2]": {"tested_on": "Rattus norvegicus", "assay": "Antiinflammatory activity in albino rat assessed as inhibition of carrageenan-induced paw edema at 5 mg/kg, po administered 30 mins before carrageenan challenge measured after 1 hr", "assay_type": "functional", "summary_of_the_method": "as §1"}, "Rattus norvegicus [3]": {"tested_on": "Rattus norvegicus", "assay": "Antiinflammatory activity in albino rat assessed as inhibition of carrageenan-induced paw edema at 5 mg/kg, po administered 30 mins before carrageenan challenge measured after 3 hrs", "assay_type": "functional", "summary_of_the_method": "as §1"}, "[4]": {"assay": "Toxicity in ip dosed albino mouse assessed as mortality after 24 hrs", "assay_type": "organism-based", "conditions": "in vivo", "summary_of_the_method": "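Adult male albino mice (25-30 g), groups of five, given graded doses intraperitoneally. Mortality per group recorded 24 h after injection. LD50 calculated by a graphical method.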"}, "Rattus norvegicus [5]": {"tested_on": "Rattus norvegicus", "assay": "Gastrointestinal toxicity in albino rat assessed as ulcer index at 100 mg/kg, po after 6 hrs", "assay_type": "organism-based", "design": "dose 100 mg/kg, route oral", "conditions": "in vivo", "summary_of_the_method": "(§2)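 Oral dosing by stomach tube with suspensions in 0.5% w/v aqueous carboxymethyl cellulose (10, 50, 100 mg/kg); controls got equal volume of vehicle. Rats killed at 6 h, stomachs opened along greater curvature, washed, mucosa examined by stereomicroscope. Ulcer = lesion ≥0.5 mm; five patches = 1 mm. Ulcer index = summed lesion lengths divided by animal number; groups of 6.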"}, "Rattus norvegicus [6]": {"tested_on": "Rattus norvegicus", "assay": "Gastrointestinal toxicity in albino rat assessed as ulcer index at 50 mg/kg, po after 6 hrs", "assay_type": "organism-based", "design": "dose 50 mg/kg, route oral", "conditions": "in vivo", "summary_of_the_method": "as §2"}, "Rattus norvegicus [7]": {"tested_on": "Rattus norvegicus", "assay": "Gastrointestinal toxicity in albino rat assessed as ulcer index at 10 mg/kg, po after 6 hrs", "assay_type": "organism-based", "design": "dose 10 mg/kg, route oral", "conditions": "in vivo", "summary_of_the_method": "as §2"}},
  "data": [
    {"smiles": "CCOC(=O)Cc1nc(N)n(C(=O)c2ccccc2)n1", "values": [
      {"measurement": "inhibition in vivo at 5 mg/kg", "setting": "Rattus norvegicus [1]", "result": 38.5, "unit": "%"},
      {"measurement": "inhibition in vivo at 5 mg/kg", "setting": "Rattus norvegicus [2]", "result": 31.6, "unit": "%"},
      {"measurement": "inhibition in vivo at 5 mg/kg", "setting": "Rattus norvegicus [3]", "result": 57.5, "unit": "%"}
    ]},
    {"smiles": "Nc1nc(CC(=O)O)n[nH]1", "values": [
      {"measurement": "inhibition in vivo at 5 mg/kg", "setting": "Rattus norvegicus [1]", "result": 29.5, "unit": "%"},
      {"measurement": "inhibition in vivo at 5 mg/kg", "setting": "Rattus norvegicus [2]", "result": 22.3, "unit": "%"},
      {"measurement": "inhibition in vivo at 5 mg/kg", "setting": "Rattus norvegicus [3]", "result": 48.1, "unit": "%"}
    ]},
    {"smiles": "CCOC(=O)Cc1nc(N)n(C(=O)c2ccc(Br)cc2)n1", "values": [
      {"measurement": "inhibition in vivo at 5 mg/kg", "setting": "Rattus norvegicus [1]", "result": 43, "unit": "%"},
      {"measurement": "inhibition in vivo at 5 mg/kg", "setting": "Rattus norvegicus [2]", "result": 34.8, "unit": "%"},
      {"measurement": "LD50 at 24 h", "setting": "[4]", "result": 120, "unit": "mg/kg"},
      {"measurement": "inhibition in vivo at 5 mg/kg", "setting": "Rattus norvegicus [3]", "result": 64.1, "unit": "%"}
    ]},
    {"smiles": "CCOC(=O)Cc1nc(N)n(C(=O)c2ccc(OC)cc2)n1", "values": [
      {"measurement": "inhibition in vivo at 5 mg/kg", "setting": "Rattus norvegicus [1]", "result": 41.5, "unit": "%"},
      {"measurement": "inhibition in vivo at 5 mg/kg", "setting": "Rattus norvegicus [2]", "result": 32.8, "unit": "%"},
      {"measurement": "inhibition in vivo at 5 mg/kg", "setting": "Rattus norvegicus [3]", "result": 60, "unit": "%"}
    ]},
    {"smiles": "CCOC(=O)Cc1nc(N)n(C(=O)c2ccc([N+](=O)[O-])cc2)n1", "values": [
      {"measurement": "inhibition in vivo at 5 mg/kg", "setting": "Rattus norvegicus [1]", "result": 46.3, "unit": "%"},
      {"measurement": "inhibition in vivo at 5 mg/kg", "setting": "Rattus norvegicus [2]", "result": 36.1, "unit": "%"},
      {"measurement": "LD50 at 24 h", "setting": "[4]", "result": 90, "unit": "mg/kg"},
      {"measurement": "inhibition in vivo at 5 mg/kg", "setting": "Rattus norvegicus [3]", "result": 68.2, "unit": "%"}
    ]},
    {"smiles": "CCOC(=O)Cc1nc(N)n(C(=O)c2ccc(Cl)cc2)n1", "values": [
      {"measurement": "inhibition in vivo at 5 mg/kg", "setting": "Rattus norvegicus [1]", "result": 42.3, "unit": "%"},
      {"measurement": "UI", "setting": "Rattus norvegicus [5]", "result": 0.75},
      {"measurement": "UI", "setting": "Rattus norvegicus [6]", "result": 0.5},
      {"measurement": "inhibition in vivo at 5 mg/kg", "setting": "Rattus norvegicus [2]", "result": 34.2, "unit": "%"},
      {"measurement": "LD50 at 24 h", "setting": "[4]", "result": 130, "unit": "mg/kg"},
      {"measurement": "inhibition in vivo at 5 mg/kg", "setting": "Rattus norvegicus [3]", "result": 62.8, "unit": "%"},
      {"measurement": "UI", "setting": "Rattus norvegicus [7]", "result": 0}
    ]},
    {"smiles": "CCOC(=O)Cc1n[nH]c(NC(=O)c2ccc([N+](=O)[O-])cc2)n1", "values": [
      {"measurement": "inhibition in vivo at 5 mg/kg", "setting": "Rattus norvegicus [1]", "result": 42.1, "unit": "%"},
      {"measurement": "inhibition in vivo at 5 mg/kg", "setting": "Rattus norvegicus [2]", "result": 32.6, "unit": "%"},
      {"measurement": "inhibition in vivo at 5 mg/kg", "setting": "Rattus norvegicus [3]", "result": 59.8, "unit": "%"}
    ]},
    {"smiles": "CCOC(=O)Cc1n[nH]c(NC(=O)c2ccc(OC)cc2)n1", "values": [
      {"measurement": "inhibition in vivo at 5 mg/kg", "setting": "Rattus norvegicus [1]", "result": 38.2, "unit": "%"},
      {"measurement": "inhibition in vivo at 5 mg/kg", "setting": "Rattus norvegicus [2]", "result": 30.2, "unit": "%"},
      {"measurement": "inhibition in vivo at 5 mg/kg", "setting": "Rattus norvegicus [3]", "result": 56, "unit": "%"}
    ]},
    {"smiles": "CCOC(=O)Cc1n[nH]c(N)n1", "values": [
      {"measurement": "inhibition in vivo at 5 mg/kg", "setting": "Rattus norvegicus [1]", "result": 33.6, "unit": "%"},
      {"measurement": "inhibition in vivo at 5 mg/kg", "setting": "Rattus norvegicus [2]", "result": 25, "unit": "%"},
      {"measurement": "inhibition in vivo at 5 mg/kg", "setting": "Rattus norvegicus [3]", "result": 51.8, "unit": "%"}
    ]},
    {"smiles": "CCOC(=O)Cc1n[nH]c(NC(=O)c2ccc(Br)cc2)n1", "values": [
      {"measurement": "inhibition in vivo at 5 mg/kg", "setting": "Rattus norvegicus [1]", "result": 40.4, "unit": "%"},
      {"measurement": "inhibition in vivo at 5 mg/kg", "setting": "Rattus norvegicus [2]", "result": 31.3, "unit": "%"},
      {"measurement": "inhibition in vivo at 5 mg/kg", "setting": "Rattus norvegicus [3]", "result": 58.8, "unit": "%"}
    ]},
    {"smiles": "CCOC(=O)Cc1n[nH]c(NC(=O)c2ccccc2)n1", "values": [
      {"measurement": "inhibition in vivo at 5 mg/kg", "setting": "Rattus norvegicus [1]", "result": 36.2, "unit": "%"},
      {"measurement": "inhibition in vivo at 5 mg/kg", "setting": "Rattus norvegicus [2]", "result": 26.8, "unit": "%"},
      {"measurement": "inhibition in vivo at 5 mg/kg", "setting": "Rattus norvegicus [3]", "result": 55.3, "unit": "%"}
    ]},
    {"smiles": "CCOC(=O)Cc1n[nH]c(NC(=O)c2ccc(Cl)cc2)n1", "values": [
      {"measurement": "inhibition in vivo at 5 mg/kg", "setting": "Rattus norvegicus [1]", "result": 39.1, "unit": "%"},
      {"measurement": "UI", "setting": "Rattus norvegicus [5]", "result": 0.75},
      {"measurement": "UI", "setting": "Rattus norvegicus [6]", "result": 0},
      {"measurement": "inhibition in vivo at 5 mg/kg", "setting": "Rattus norvegicus [2]", "result": 31.1, "unit": "%"},
      {"measurement": "inhibition in vivo at 5 mg/kg", "setting": "Rattus norvegicus [3]", "result": 58.5, "unit": "%"},
      {"measurement": "UI", "setting": "Rattus norvegicus [7]", "result": 0}
    ]},
    {"smiles": "COc1ccc2c(c1)c(CC(=O)O)c(C)n2C(=O)c1ccc(Cl)cc1", "note": "[INDOMETHACIN]", "values": [
      {"measurement": "inhibition in vivo at 5 mg/kg", "setting": "Rattus norvegicus [1]", "result": 40.1, "unit": "%"},
      {"measurement": "UI", "setting": "Rattus norvegicus [5]", "result": 2.1},
      {"measurement": "UI", "setting": "Rattus norvegicus [6]", "result": 1.9},
      {"measurement": "inhibition in vivo at 5 mg/kg", "setting": "Rattus norvegicus [2]", "result": 31.5, "unit": "%"},
      {"measurement": "LD50 at 24 h", "setting": "[4]", "result": 50, "unit": "mg/kg"},
      {"measurement": "inhibition in vivo at 5 mg/kg", "setting": "Rattus norvegicus [3]", "result": 60.8, "unit": "%"},
      {"measurement": "UI", "setting": "Rattus norvegicus [7]", "result": 2.5}
    ]}
  ]
}
